Experimental data as given in ChEMBL document CHEMBL4321838, “Drug Design Targeting T-Cell Factor-Driven Epithelial-Mesenchymal Transition as a Therapeutic Strategy for Colorectal Cancer” (J Med Chem, 2019).
≈ marks a conversion by molar mass, not a printed value. Values belong to the compound of their own block, whether it stands above or below them. Calls of active or inactive are those of the source.

Assays:
[1] = AUC(0 to t) in CD-1 mouse at 50 mg/kg, ip by LC-MS/MS analysis; format: ADME, organism-based; details: in vivo
How it was run: (§1)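 Female CD-1 mice, single IP injection at 50 mg/kg in 100% DMSO. Sampling from 0.25 to 24 h, three mice per time point (21 per compound). Heparinised blood was spun to plasma, mixed 1:1 with acidified acetonitrile (0.1% formic acid or 0.1% TFA depending on compound), centrifuged, then measured by LC-MS/MS.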

[2] = target: T1, DNA topoisomerase 2-alpha (Homo sapiens, UniProt P11388); assay: Inhibition of topoisomerase 2alpha dependent TCF transcription in human SW620 organoids transduced with TOPflash luminescent reporter after 72 hrs by luciferase based TOPFlash reporter gene assay
T1 sequence (P11388 whole entry): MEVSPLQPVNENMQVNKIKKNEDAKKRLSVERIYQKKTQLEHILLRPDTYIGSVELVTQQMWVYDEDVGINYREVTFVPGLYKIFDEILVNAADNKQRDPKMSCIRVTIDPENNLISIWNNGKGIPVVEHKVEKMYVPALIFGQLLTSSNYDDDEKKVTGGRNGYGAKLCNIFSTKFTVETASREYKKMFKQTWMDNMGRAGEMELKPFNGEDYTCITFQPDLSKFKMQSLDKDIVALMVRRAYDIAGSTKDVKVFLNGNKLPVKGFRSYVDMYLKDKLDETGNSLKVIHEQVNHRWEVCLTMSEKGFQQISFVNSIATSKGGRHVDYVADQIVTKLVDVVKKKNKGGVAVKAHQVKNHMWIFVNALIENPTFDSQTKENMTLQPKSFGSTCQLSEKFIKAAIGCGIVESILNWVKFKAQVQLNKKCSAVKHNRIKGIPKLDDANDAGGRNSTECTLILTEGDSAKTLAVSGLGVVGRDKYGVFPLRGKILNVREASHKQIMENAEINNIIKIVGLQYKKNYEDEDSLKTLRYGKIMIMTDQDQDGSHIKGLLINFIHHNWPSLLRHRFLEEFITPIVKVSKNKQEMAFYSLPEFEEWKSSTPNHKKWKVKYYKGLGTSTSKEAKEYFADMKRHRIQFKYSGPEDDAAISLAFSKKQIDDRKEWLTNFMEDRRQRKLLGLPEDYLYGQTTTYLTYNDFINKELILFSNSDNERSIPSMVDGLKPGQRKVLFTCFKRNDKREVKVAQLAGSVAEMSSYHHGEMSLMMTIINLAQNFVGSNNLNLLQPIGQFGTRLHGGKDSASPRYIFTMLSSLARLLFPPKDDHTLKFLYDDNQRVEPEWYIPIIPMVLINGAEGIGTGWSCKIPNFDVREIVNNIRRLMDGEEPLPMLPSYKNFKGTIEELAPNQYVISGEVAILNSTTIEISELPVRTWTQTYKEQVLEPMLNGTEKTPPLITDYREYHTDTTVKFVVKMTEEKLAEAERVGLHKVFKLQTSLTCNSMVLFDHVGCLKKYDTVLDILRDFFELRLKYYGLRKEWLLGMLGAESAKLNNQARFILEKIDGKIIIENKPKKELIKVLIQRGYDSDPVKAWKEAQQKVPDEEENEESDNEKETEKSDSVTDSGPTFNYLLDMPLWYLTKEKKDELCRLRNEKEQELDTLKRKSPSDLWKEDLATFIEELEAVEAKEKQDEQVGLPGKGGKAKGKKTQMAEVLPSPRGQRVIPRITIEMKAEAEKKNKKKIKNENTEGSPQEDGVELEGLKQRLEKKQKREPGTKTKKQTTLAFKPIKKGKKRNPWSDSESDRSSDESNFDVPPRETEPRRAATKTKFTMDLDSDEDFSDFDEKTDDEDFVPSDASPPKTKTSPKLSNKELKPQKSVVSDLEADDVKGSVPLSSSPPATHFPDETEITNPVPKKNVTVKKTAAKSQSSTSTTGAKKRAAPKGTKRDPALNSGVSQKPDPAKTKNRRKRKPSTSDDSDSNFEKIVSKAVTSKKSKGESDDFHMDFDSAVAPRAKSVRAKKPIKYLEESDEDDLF
How it was run: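 SW620 cells stably carrying pCDH-TOPflash-luc grown as organoids: 5,000 cells per U-bottom well in phenol red-free RPMI with 5% FBS and 2% Matrigel, 72 h. Inhibitor then applied 72 h. One-Glo luciferase and CellTiter-Glo 3D added 1:1. Luciferase signal normalised to viability, then to DMSO controls.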

[3] = Tmax in CD-1 mouse at 50 mg/kg, ip by LC-MS/MS analysis; format: ADME, organism-based; details: in vivo; how it was run: as §1
[4] = Half life of terminal disposition phase in CD-1 mouse at 50 mg/kg, ip by LC-MS/MS analysis; format: ADME, organism-based; details: in vivo, read-out: t1/2lambda (converted); how it was run: as §1
[5] = target: T1, DNA topoisomerase 2-alpha; assay: Inhibition of topoisomerase 2alpha in human SW620 organoids transfected with VimPro-GFP reporter assessed as reversion of epithelial-mesenchymal transition by measuring reduction in vimentin expression up to 40 uM after 72 hrs by Hoechst 33342 staining based GFP reporter gene assay
How it was run: (§2)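 SW620 cells stably carrying VimPro-GFP or EcadPro-mCherry (puromycin selected) grown as organoids and dosed 72 h. Stained with 16 μM Hoechst 33342 for 1 h and imaged as 15 z-layers, 26.5 μm apart. Nuclei segmented and GFP- or mCherry-positive cells counted above background thresholds. Percent positive cells normalised to DMSO.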

[6] = Half life in CD-1 mouse microsomes measured up to 1 hr by LC-MS analysis; format: ADME, Microsome
How it was run: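 Female CD-1 mouse liver microsomes (0.5 mg/mL), substrate 1 μg/mL and 1.5 mM NADPH in 0.1 M phosphate buffer pH 7.4 at 37 °C. Samples taken from 0 to 60 min and quenched with an equal volume of acetonitrile. Parent compound remaining measured by LC-MS/MS without internal standard.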

SW-620 [7] = assay: Induction of early stage cell death in human SW620 organoids transfected with EcadPro-RFP reporter assessed as loss of RFP reporter activity at 40 uM at after 72 hrs by Hoechst 33342 staining based mCherryRFP reporter gene assay; details: sw-620, 72 h
SW-620 [8] = assay: Anticlonogenic activity against human SW620 cells assessed as loss of cancer stem cell stemness by measuring inhibition of colony formation at 10 uM incubated for 24 hrs followed by replating and measured after 7 days by clonogenic assay; format: functional, cell-based
[9] = target: T1, DNA topoisomerase 2-alpha; assay: Poison activity at topoisomerase 2alpha in human SW620 cells assessed as induction of DNA double stranded break by measuring gamma H2AX phosphorylation up to 40 uM after 6 hrs by Hoechst-33342 staining based immunofluorescence assay; format: cell-based
How it was run: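 SW620 monolayers, 20,000 cells per well, treated with compound for 6 or 24 h. Fixed in 4% paraformaldehyde, then permeabilised and blocked. Stained with γ-H2AX antibody overnight at 4 °C, FITC secondary antibody, and Hoechst 33342, then imaged at 20x.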

[10] = Drug metabolism in CD-1 mouse active microsomes assessed as CYP450-mediated oxidative phase 1 metabolite formation measured within 30 mins by LC-MS/MS analysis; format: ADME; details: 0.5 h
[11] = Drug metabolism in CD-1 mouse active microsomes assessed as CYP450-mediated oxidative phase 1 metabolite formation by LC-MS/MS analysis
[12] = Metabolic stability in CD-1 mouse inactive microsomes incubated for 1 hr by LC-MS/MS analysis; format: ADME, Microsome
[13] = Aqueous solubility of compound in PBS at 1 mg after 18 hrs by UV based analysis; format: physicochemical
How it was run: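 Undissolved material removed by centrifugation at 5,000g for 45 min. UV absorption compared with a fully saturated 1-propanol solution; solubility derived by linear regression.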

[14] = target: T1, DNA topoisomerase 2-alpha; assay: Inhibition of topoisomerase 2alpha in human SW620 organoids transfected with EcadPro-RFP reporter assessed as reversion of epithelial-mesenchymal transition by measuring increase in E-cadherin expression up to 40 uM after 72 hrs by Hoechst 33342 staining based mCherryRFP reporter gene assay; how it was run: as §2
SW-620 [15] = assay: Induction of apoptosis in human SW620 organoids assessed as increase in cleaved caspase 3/7 level at 40 uM after 72 hrs by caspase-glo 3/7 luminescence assay relative to control; format: functional
How it was run: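 SW620 cells, 2,000 per well in 384-well ultra-low attachment plates with 2% Matrigel, grown 72 h into organoids, then dosed 72 h. Caspase-Glo 3/7 reagent added 1:1 and shaken 30 min; luminescence read. Staurosporine served as positive control and 0.4% DMSO as negative control.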

[16] = target: T1, DNA topoisomerase 2-alpha; assay: Inhibition of topoisomerase 2alpha dependent TCF transcription in human SW620 organoids transduced with TOPflash luminescent reporter at 10 uM after 72 hrs by luciferase based TOPFlash reporter gene assay
SW-620 [17] = assay: Antiinvasive activity in human SW620 organoids transduced with NucLight-Red virus assessed as inhibition of cell invasion at 10 uM incubated for 72 hrs and measured after 72 hrs by matrigel based fluorescence analysis; format: functional
How it was run: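 NucLight-Red-labelled SW620 organoids treated 72 h at 10 μM in 0.1% DMSO, then dissociated. 5,000 live cells per well seeded in 50% Matrigel in the upper chamber of a migration plate, 0.5% FBS above and 20% FBS below. Invading cells tracked by bottom-side fluorescence over days, six replicates per condition.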

[18] = Cmax in CD-1 mouse at 50 mg/kg, ip by LC-MS/MS analysis; format: ADME, organism-based; design: dose 50 mg/kg, route intraperitoneal; details: in vivo; how it was run: as §1
SW-620 [19] = assay: Cytotoxicity against human SW620 organoids assessed as cell death with loss of membrane integrity after 72 hrs by CellTox Green assay; format: functional, cell-based; details: SW-620, 72 h
How it was run: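 SW620 tumor organoids exposed 72 h to inhibitor over 0–40 μM together with CellTox Green Express (0.5X). Whole-well mean fluorescence imaged (ex 488, em 500–550 nm). Normalised to lysis buffer as 0% viability and 0.4% DMSO as 100% viability.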

[20] = target: T1, DNA topoisomerase 2-alpha; assay: Inhibition of human topoisomerase 2alpha mediated decatenation at 30 uM using kDNA as susbtrate preincubated for 20 mins followed by substrate and ATP addition and measured after 1 hr by ethidium bromide staining based gel electrophoresis method relative to control
How it was run: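 Human TOP2A (3 U) preincubated 20 min at 37 °C with compound at 30 μM in 1.2% DMSO. Reaction started with 2 mM ATP and 35 ng kDNA and run 1 h at 37 °C. Products resolved on 0.8% agarose in TBE with 0.2 μg/mL ethidium bromide; decatenated bands compared with vehicle.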

[21] = target: T1, DNA topoisomerase 2-alpha; assay: Inhibition of topoisomerase 2alpha in human SW620 organoids transfected with VimPro-GFP reporter assessed as reversion of epithelial-mesenchymal transition by measuring reduction in vimentin expression at 10 uM after 72 hrs by Hoechst 33342 staining based GFP reporter gene assay; how it was run: as §2
Mus musculus = assay: Apparent volume of drug distribution in CD-1 mouse at 50 mg/kg, ip by LC-MS/MS analysis; format: ADME, organism-based; details: in vivo; how it was run: as §1
SW-620 [22] = assay: Cytotoxicity against human SW620 organoids assessed as growth inhibition at 10 uM after 72 hrs by brightfield imaging of organoid volume
[23] = Clearance in CD-1 mouse at 50 mg/kg, ip by LC-MS/MS analysis; format: ADME, organism-based; details: in vivo; how it was run: as §1
[24] = target: T1, DNA topoisomerase 2-alpha; assay: Inhibition of topoisomerase 2alpha in human SW620 organoids transfected with EcadPro-RFP reporter assessed as reversion of epithelial-mesenchymal transition by measuring increase in E-cadherin expression at 10 uM after 72 hrs by Hoechst 33342 staining based mCherryRFP reporter gene assay; how it was run: as §2
[25] = Drug metabolism in CD-1 mouse active microsomes assessed as metabolite formation at rate of biphasic kinetics by LC-MS/MS analysis; format: ADME, Microsome
[26] = Drug metabolism in CD-1 mouse active microsomes assessed as metabolite formation at rate of first-order kinetics by LC-MS/MS analysis; format: ADME, Microsome

AUC(0-t) [1]: 12500 ng·h/mL
IC50 [2]: 2400 nM
Tmax [3]: 15 min
half-life [4]: 118 min
inhibition [5]: Active
t1/2 [6]: 6.72 min
Drug metabolism [10]: Metabolite_Detected
Drug metabolism [11]: Metabolite_Notdetected
Stability [12]: Stable
solubility thermodynamic at 18 h [13]: 450 µg/mL (≈ 1440 µM)
inhibition [14]: Active
inhibition [16]: Active
Cmax [18]: 19000 ng/mL
inhibition [20]: 99%
inhibition [21]: Active
Vz (Mus musculus): 10.9 L/kg
CL/F [23]: 64.5 mL/min/kg
inhibition [24]: Active
SMILES: CC(=O)Nc1ccc2c(-c3cc(F)ccc3O)ccnc2c1O
Activity (SW-620 [7]): Active
inhibition (SW-620 [8]): Active
Activity [9]: Not Active
Activity (SW-620 [15]): Active
inhibition (SW-620 [17]): Active
EC50 (SW-620 [19]): > 30 µM
growth inhibition (GI) (SW-620 [22]): Active

Drug metabolism [10]: Metabolite_Detected
Drug metabolism [11]: Metabolite_Notdetected
Stability [12]: Stable
Drug metabolism [25]: Metabolite_Detected
Drug metabolism [26]: Metabolite_Notdetected
inhibition [20]: 92%
SMILES: CC(=O)Nc1ccc2c(-c3ccsc3)ccnc2c1O
